# From ChEMBL document CHEMBL2390925, “Further studies on 2-arylacetamide pyridazin-3(2H)-ones: design, synthesis and evaluation of 4,6-disubstituted analogs as formyl peptide receptors (FPRs) agonists” (Eur J Med Chem, 2013)
# Tests used:
# HL-60 [1] = test: Effect on Ca2+ mobilization in human wild type HL60 cells; assay type: functional, cell-based
# Outline: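 Wild-type, non-transfected HL-60 cells, grown without G418, were run in the same Fluo-4 Ca2+ flux assay. Fluorescence was monitored every 5 s for 240 s at room temperature.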
# HL-60 [2] = test: Cytotoxicity against human wild type HL60 cells at 5 to 20 uM after 60 mins by CellTitre-Glo luminescent assay; assay type: cell-based; details: hl-60, 1 h
# Outline: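 Wild-type HL-60 cells at 3×10^4 cells/well were exposed to 5, 10 or 20 µM compound for 60 min at 37 °C in 5% CO2. Samples were equilibrated to room temperature for 30 min before the CellTiter-Glo luminescence read. Triplicate samples; the experiment was representative of two.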
# [3] = target: T1, N-formyl peptide receptor 3 (Homo sapiens, UniProt P25089); test: Agonist activity at FPR3 (unknown origin) transfected in human HL60 cells assessed as induction of Ca2+ mobilization; assay type: cell-based, HL-60
# T1 sequence (P25089 whole entry): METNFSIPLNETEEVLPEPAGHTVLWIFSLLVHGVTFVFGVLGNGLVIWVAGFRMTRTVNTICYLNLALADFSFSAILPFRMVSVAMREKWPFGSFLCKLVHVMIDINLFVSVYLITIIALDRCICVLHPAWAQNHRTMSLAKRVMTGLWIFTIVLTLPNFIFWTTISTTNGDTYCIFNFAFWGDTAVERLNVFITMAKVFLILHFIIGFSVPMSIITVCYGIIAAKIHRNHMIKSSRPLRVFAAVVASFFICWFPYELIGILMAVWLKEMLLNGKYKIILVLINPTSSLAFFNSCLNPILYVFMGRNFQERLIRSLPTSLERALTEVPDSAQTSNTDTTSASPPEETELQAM
# [4] = target: T2, N-formyl peptide receptor 2 (Homo sapiens, UniProt P25090); test: Agonist activity at FPR2 (unknown origin) transfected in human HL60 cells assessed as induction of Ca2+ mobilization; assay type: functional, cell-based, HL-60
# T2 sequence (P25090 whole entry): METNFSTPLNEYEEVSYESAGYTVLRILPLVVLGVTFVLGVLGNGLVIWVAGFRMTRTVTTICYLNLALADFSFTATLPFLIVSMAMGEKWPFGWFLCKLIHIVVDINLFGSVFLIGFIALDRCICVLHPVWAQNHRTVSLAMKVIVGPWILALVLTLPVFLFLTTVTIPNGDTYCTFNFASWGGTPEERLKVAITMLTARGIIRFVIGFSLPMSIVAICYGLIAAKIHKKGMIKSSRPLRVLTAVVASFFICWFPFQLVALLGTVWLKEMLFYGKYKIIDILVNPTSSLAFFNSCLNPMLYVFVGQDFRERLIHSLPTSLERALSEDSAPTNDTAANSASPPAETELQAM
# fMet-Leu-Phe receptor = target: T3, fMet-Leu-Phe receptor (Homo sapiens, UniProt P21462); test: Agonist activity at FPR1 (unknown origin) transfected in human HL60 cells assessed as induction of Ca2+ mobilization; assay type: functional, cell-based, HL-60
# T3 sequence (P21462 whole entry): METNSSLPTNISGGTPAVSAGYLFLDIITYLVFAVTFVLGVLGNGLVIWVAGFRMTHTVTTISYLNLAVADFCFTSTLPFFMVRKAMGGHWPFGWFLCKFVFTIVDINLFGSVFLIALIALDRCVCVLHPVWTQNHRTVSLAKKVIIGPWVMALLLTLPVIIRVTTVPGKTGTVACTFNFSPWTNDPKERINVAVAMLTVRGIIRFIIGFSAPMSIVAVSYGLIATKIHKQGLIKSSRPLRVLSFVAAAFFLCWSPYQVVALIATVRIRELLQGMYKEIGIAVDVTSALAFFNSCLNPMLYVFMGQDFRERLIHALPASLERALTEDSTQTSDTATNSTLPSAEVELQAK
# [5] = target: fMet-Leu-Phe receptor 1/2 (Homo sapiens) (UniProt P21462+P25090); test: Agonist activity at FPR1/FPR2 in human neutrophils assessed as induction of Ca2+ mobilization relative to fMLF; assay type: functional
# Outline: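 Neutrophils from healthy donors were isolated by dextran sedimentation, Histopaque 1077 gradient and hypotonic red cell lysis. […] Peak response was normalized to 5 nM fMLF as 100%. EC50 comes from 5–6 point curves, mean of three experiments with different donors.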
# [6] = target: T4, fMet-Leu-Phe receptor (Homo sapiens) (UniProt P21462); test: Agonist activity at FPR1 (unknown origin) transfected in human HL60 cells assessed as induction of Ca2+ mobilization relative to fMLF; assay type: functional, cell-based; details: HL-60
# T4 sequence (whole entry): T3 sequence (P21462 whole entry)
# Outline: (§1)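 Same Fluo-4 Ca2+ flux in transfected HL-60 cells. The peak fluorescence change over baseline was normalized to 5 nM fMLF for FPR1 cells and to 5 nM WKYMVm for FPR2 and FPR3 cells, each taken as 100%. Efficacy was read from 5–6 point dose-response curves.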
# [7] = target: T5, N-formyl peptide receptor 2 (Homo sapiens) (UniProt P25090); test: Agonist activity at FPR2 (unknown origin) transfected in human HL60 cells assessed as induction of Ca2+ mobilization relative to WKYMVm; assay type: functional, cell-based; details: HL-60; outline: as §1
# T5 sequence (whole entry): T2 sequence (P25090 whole entry)
Compound,EC50 (HL-60 [1]) [µM],Activity (HL-60 [2]),EC50 [3] [µM],EC50 [4] [µM],EC50 (fMet-Leu-Phe receptor) [µM],Efficacy [5] [%],Efficacy [6] [%],Efficacy [7] [%]
COc1ccc(Cc2cc(-c3cccs3)nn(CC(=O)Nc3ccc(Br)cc3)c2=O)cc1,> 50,Non-toxic,> 50,> 50,> 50,,,
Cc1cc(NC(=O)c2ccc(Br)cc2)c(=O)n(CC(=O)Nc2ccc(Br)cc2)n1,> 50,Non-toxic,> 50,> 50,> 50,,,
COc1ccc(-c2cc(Cc3cccc(OC)c3)c(=O)n(CC(=O)Nc3ccc4c(c3)OCO4)n2)cc1,> 50,Non-toxic,> 50,> 50,> 50,,,
Cc1cc(Cc2cccc(Br)c2)c(=O)n(CC(=O)Nc2ccc(Br)cc2)n1,> 50,Non-toxic,> 50,> 50,> 50,,,
Cc1ccc(=O)n(CC(=O)Nc2ccc(I)cc2)n1,> 50,Non-toxic,> 50,> 50,> 50,,,
COc1cccc(Cc2cc(-c3ccc(Cl)cc3)nn(CC(=O)Nc3ccc(F)cc3)c2=O)c1,> 50,Non-toxic,> 50,> 50,> 50,,,
COc1cccc(Cc2cc(-c3cccs3)nn(CC(=O)Nc3ccc(F)cc3)c2=O)c1,> 50,Non-toxic,> 50,> 50,> 50,,,
Cc1cc(Cc2ccccc2)c(=O)n(CC(=O)Nc2ccc(F)cc2)n1,> 50,Non-toxic,> 50,> 50,> 50,,,
Cc1cc(Cc2cccc(F)c2)c(=O)n(CC(=O)Nc2ccc(Br)cc2)n1,> 50,Non-toxic,> 50,,,130,110,
COc1cccc(Cc2cc(-c3ccc(F)cc3)nn(CC(=O)Nc3ccc(F)cc3)c2=O)c1,> 50,Non-toxic,> 50,> 50,> 50,,,
COc1ccc(-c2cc(C)nn(CC(=O)Nc3ccc(Br)cc3)c2=O)cc1,> 50,Non-toxic,> 50,,,70,55,
COc1ccc(Cc2cc(-c3ccc(C)cc3)nn(CC(=O)Nc3ccc(Br)cc3)c2=O)cc1,> 50,Non-toxic,> 50,> 50,> 50,,,
COc1cccc(Cc2cc(-c3ccc(C)cc3)nn(CC(=O)Nc3ccc4c(c3)OCO4)c2=O)c1,> 50,Non-toxic,> 50,> 50,> 50,,,
CC1=NN(CC(=O)Nc2ccc(I)cc2)C(=O)CC1,> 50,Non-toxic,> 50,> 50,> 50,,,
COc1cccc(Cc2cc(-c3ccccc3)nn(CC(=O)Nc3ccc(F)cc3)c2=O)c1,> 50,Non-toxic,> 50,> 50,> 50,,,
COc1ccc(Cc2cc(-c3ccc(OC)cc3)nn(CC(=O)Nc3ccc(Br)cc3)c2=O)cc1,> 50,Non-toxic,> 50,> 50,> 50,,,
Cc1cc(Cc2ccc(C#N)cc2)c(=O)n(CC(=O)Nc2ccc(Br)cc2)n1,> 50,Non-toxic,> 50,> 50,> 50,,,

Compound,EC50 (HL-60 [1]) [µM],Activity (HL-60 [2]),EC50 [3] [µM],EC50 [4] [µM],EC50 (fMet-Leu-Phe receptor) [µM],Efficacy [5] [%],Efficacy [6] [%],Efficacy [7] [%]
Cc1cc(Cc2ccc(C(F)(F)F)cc2)c(=O)n(CC(=O)Nc2ccc(Br)cc2)n1,> 50,Non-toxic,> 50,> 50,> 50,,,
COc1cccc(Cc2cc(-c3ccc(F)cc3)nn(CC(=O)Nc3ccc4c(c3)OCO4)c2=O)c1,> 50,Non-toxic,> 50,> 50,> 50,,,
COc1ccc(Cc2cc(-c3ccc(F)cc3)nn(CC(=O)Nc3ccc(Br)cc3)c2=O)cc1,> 50,Non-toxic,> 50,> 50,> 50,,,
COc1cccc(Cc2cc(-c3ccc(Cl)cc3)nn(CC(=O)Nc3ccc4c(c3)OCO4)c2=O)c1,> 50,Non-toxic,> 50,> 50,> 50,,,
COc1ccc(-c2cc(Cc3cccc(OC)c3)c(=O)n(CC(=O)Nc3ccc(F)cc3)n2)cc1,> 50,Non-toxic,> 50,> 50,> 50,,,
COc1cc(Cc2cc(C)nn(CC(=O)Nc3ccc(Br)cc3)c2=O)cc(OC)c1,> 50,Non-toxic,> 50,> 50,> 50,,,
Cc1cc(Cc2cccc(Cl)c2)c(=O)n(CC(=O)Nc2ccc(Br)cc2)n1,> 50,Non-toxic,> 50,,,90,100,
COc1cccc(Cc2cc(-c3ccc(C)cc3)nn(CC(=O)Nc3ccc(F)cc3)c2=O)c1,> 50,Non-toxic,> 50,> 50,> 50,,,
Cc1cc(Cc2cccc3ccccc23)c(=O)n(CC(=O)Nc2ccc(Br)cc2)n1,> 50,Non-toxic,> 50,> 50,13.8,,20,
COc1cccc(Cc2cc(-c3cccs3)nn(CC(=O)Nc3ccc4c(c3)OCO4)c2=O)c1,> 50,Non-toxic,> 50,> 50,> 50,,,
COc1ccc(Cc2cc(Cc3ccccc3)nn(CC(=O)Nc3ccc(Br)cc3)c2=O)cc1,> 50,Non-toxic,> 50,> 50,> 50,,,
COc1cc(Cc2cc(C)nn(CC(=O)Nc3ccc(I)cc3)c2=O)cc(OC)c1,> 50,Non-toxic,> 50,,,75,80,
COc1ccc(Cc2cc(-c3ccc(Cl)cc3)nn(CC(=O)Nc3ccc(Br)cc3)c2=O)cc1,> 50,Non-toxic,> 50,> 50,> 50,,,
COc1cccc(Cc2cc(-c3ccccc3)nn(CC(=O)Nc3ccc4c(c3)OCO4)c2=O)c1,> 50,Non-toxic,> 50,> 50,> 50,,,
COc1cccc(Cc2cc(C3CCCCC3)nn(CC(=O)Nc3ccc(Br)cc3)c2=O)c1,> 50,Non-toxic,> 50,,,65,80,
Cc1cc(N)c(=O)n(CC(=O)Nc2ccc(Br)cc2)n1,> 50,Non-toxic,> 50,,,,115,85
